Several values for one entry are separate records, joined by “and”; a condition that tells them apart may be missing. Identical values can stand only once.
System: HEK-293T
Experiment: Multiplex assay against HEK293T;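 for Population Tubulin-Different-Phenotype (%): share of the cells with healthy nuclei that show this phenotype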
Type: toxicity, cell-based
Conditions: human
Method in brief: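 Live cells carried four stains from seeding: Hoechst33342, BioTracker Green Microtubule Cytoskeleton Dye, MitoTracker Red and Annexin V Alexa Fluor 680. They were imaged on a CQ1 microscope at 37°C and 5% CO2 after compound addition. Using CellPathfinder machine-learning gating, cells were split into Hoechst high-intensity objects or normal cells, normal cells into healthy, pyknosed or fragmented nuclei, and pyknosed cells into mitotic or apoptotic; tubulin, mitochondrial-mass and membrane-permeability phenotypes are per cents of healthy-nucleus cells.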

[1] = 12 h, 1 µM, compound concentration 1 uM, replicate 1
[2] = 12 h, 1 µM, compound concentration 1 uM, replicate 2
[3] = 12 h, 10 µM, compound concentration 10 uM, replicate 1
[4] = 12 h, 10 µM, compound concentration 10 uM, replicate 2
[5] = 24 h, 1 µM, compound concentration 1 uM, replicate 1
[6] = 24 h, 1 µM, compound concentration 1 uM, replicate 2
[7] = 24 h, 10 µM, compound concentration 10 uM, replicate 1
[8] = 24 h, 10 µM, compound concentration 10 uM, replicate 2
[9] = 48 h, 1 µM, compound concentration 1 uM, replicate 1
[10] = 48 h, 1 µM, compound concentration 1 uM, replicate 2
[11] = 48 h, 10 µM, compound concentration 10 uM, replicate 1
[12] = 48 h, 10 µM, compound concentration 10 uM, replicate 2

In the case of CN1CCN(Cc2ccc(Nc3ncc(Cl)c(Nc4ccccc4S(=O)(=O)N(C)C)n3)cc2)CC1 [DUBERMATINIB], the “Population Apoptotic (%)” value [1] is reported as 48%, the “Population Fragmented Nuclei (%)” value [1] is reported as 14% and the “Population Healthy Nuclei (%)” value [1] is reported as 42%. For the same compound, the “Population Hoechst High Intensity Objects (%)” value [1] was 12%, the “Population Membrane Permeable-Phenotype (%)” value [1] was 0% and the “Population Mitochondria Different-Phenotype (%)” value [1] was 72%. The “Population Mitotic Cells (%)” value [1] was 51%, the “Population Normal (%)” value [1] was 87% and the “Population Pyknosed Nuclei (%)” value [1] was 42%. For the same compound, the “Population Tubulin-Different-Phenotype (%)” value [1] was 35%, the “Total Cell Count” value [1] was 297 and the “Population Apoptotic (%)” value [2] was 13%. For the same compound, the “Population Fragmented Nuclei (%)” value [2] was 8%, the “Population Healthy Nuclei (%)” value [2] was 55% and the “Population Hoechst High Intensity Objects (%)” value [2] was 2%. The “Population Membrane Permeable-Phenotype (%)” value [2] was 5%, the “Population Mitochondria Different-Phenotype (%)” value [2] was 14% and the “Population Mitotic Cells (%)” value [2] was 86%. For the same compound, the “Population Normal (%)” value [2] was 97%, the “Population Pyknosed Nuclei (%)” value [2] was 35% and the “Population Tubulin-Different-Phenotype (%)” value [2] was 14%. The “Total Cell Count” value [2] was 174, the “Population Apoptotic (%)” value [3] was 62% and the “Population Fragmented Nuclei (%)” value [3] was 11%. For the same compound, the “Population Healthy Nuclei (%)” value [3] was 40%, the “Population Hoechst High Intensity Objects (%)” value [3] was 18% and the “Population Membrane Permeable-Phenotype (%)” value [3] was 1%. The “Population Mitochondria Different-Phenotype (%)” value [3] was 96%, the “Population Mitotic Cells (%)” value [3] was 38% and the “Population Normal (%)” value [3] was 81%. The “Population Pyknosed Nuclei (%)” value [3] was 47%, the “Population Tubulin-Different-Phenotype (%)” value [3] was 88% and the “Total Cell Count” value [3] was 258. The “Population Apoptotic (%)” value [4] was 16%, the “Population Fragmented Nuclei (%)” value [4] was 14% and the “Population Healthy Nuclei (%)” value [4] was 59%. For the same compound, the “Population Hoechst High Intensity Objects (%)” value [4] was 4%, the “Population Membrane Permeable-Phenotype (%)” value [4] was 2% and the “Population Mitochondria Different-Phenotype (%)” value [4] was 32%. For the same compound, the “Population Mitotic Cells (%)” value [4] was 83%, the “Population Normal (%)” value [4] was 95% and the “Population Pyknosed Nuclei (%)” value [4] was 26%. The “Population Tubulin-Different-Phenotype (%)” value [4] was 33%, the “Total Cell Count” value [4] was 214 and the “Population Apoptotic (%)” value [5] was 53%. For the same compound, the “Population Fragmented Nuclei (%)” value [5] was 15%, the “Population Healthy Nuclei (%)” value [5] was 45% and the “Population Hoechst High Intensity Objects (%)” value [5] was 10%. The “Population Membrane Permeable-Phenotype (%)” value [5] was 0%, the “Population Mitochondria Different-Phenotype (%)” value [5] was 59% and the “Population Mitotic Cells (%)” value [5] was 46%. For the same compound, the “Population Normal (%)” value [5] was 89%, the “Population Pyknosed Nuclei (%)” value [5] was 39% and the “Population Tubulin-Different-Phenotype (%)” value [5] was 31%. For the same compound, the “Total Cell Count” value [5] was 290, the “Population Apoptotic (%)” value [6] was 27% and the “Population Fragmented Nuclei (%)” value [6] was 19%. For the same compound, the “Population Healthy Nuclei (%)” value [6] was 69%, the “Population Hoechst High Intensity Objects (%)” value [6] was 3% and the “Population Membrane Permeable-Phenotype (%)” value [6] was 16%. For the same compound, the “Population Mitochondria Different-Phenotype (%)” value [6] was 5%, the “Population Mitotic Cells (%)” value [6] was 72% and the “Population Normal (%)” value [6] was 96%. For the same compound, the “Population Pyknosed Nuclei (%)” value [6] was 11%, the “Population Tubulin-Different-Phenotype (%)” value [6] was 17% and the “Total Cell Count” value [6] was 206. The “Population Apoptotic (%)” value [7] was 69%, the “Population Fragmented Nuclei (%)” value [7] was 15% and the “Population Healthy Nuclei (%)” value [7] was 33%. The “Population Hoechst High Intensity Objects (%)” value [7] was 18%, the “Population Mitochondria Different-Phenotype (%)” value [7] was 88% and the “Population Mitotic Cells (%)” value [7] was 30%. The “Population Normal (%)” value [7] was 81%, the “Population Pyknosed Nuclei (%)” value [7] was 50% and the “Population Tubulin-Different-Phenotype (%)” value [7] was 80%. The “Total Cell Count” value [7] was 270, the “Population Apoptotic (%)” value [8] was 28% and the “Population Fragmented Nuclei (%)” value [8] was 19%. For the same compound, the “Population Healthy Nuclei (%)” value [8] was 42%, the “Population Hoechst High Intensity Objects (%)” value [8] was 6% and the “Population Membrane Permeable-Phenotype (%)” value [8] was 1%. For the same compound, the “Population Mitochondria Different-Phenotype (%)” value [8] was 21%, the “Population Mitotic Cells (%)” value [8] was 71% and the “Population Normal (%)” value [8] was 93%. The “Population Pyknosed Nuclei (%)” value [8] was 38%, the “Population Tubulin-Different-Phenotype (%)” value [8] was 25% and the “Total Cell Count” value [8] was 222. The “Population Apoptotic (%)” value [9] was 60%, the “Population Fragmented Nuclei (%)” value [9] was 26% and the “Population Healthy Nuclei (%)” value [9] was 51%. For the same compound, the “Population Hoechst High Intensity Objects (%)” value [9] was 10%, the “Population Membrane Permeable-Phenotype (%)” value [9] was 4% and the “Population Mitochondria Different-Phenotype (%)” value [9] was 26%. For the same compound, the “Population Mitotic Cells (%)” value [9] was 39%, the “Population Normal (%)” value [9] was 89% and the “Population Pyknosed Nuclei (%)” value [9] was 22%. The “Population Tubulin-Different-Phenotype (%)” value [9] was 24%, the “Total Cell Count” value [9] was 316 and the “Population Apoptotic (%)” value [10] was 38%. For the same compound, the “Population Fragmented Nuclei (%)” value [10] was 21%, the “Population Healthy Nuclei (%)” value [10] was 73% and the “Population Hoechst High Intensity Objects (%)” value [10] was 6%. The “Population Membrane Permeable-Phenotype (%)” value [10] was 20%, the “Population Mitochondria Different-Phenotype (%)” value [10] was 1% and the “Population Mitotic Cells (%)” value [10] was 61%. For the same compound, the “Population Normal (%)” value [10] was 93%, the “Population Pyknosed Nuclei (%)” value [10] was 5% and the “Population Tubulin-Different-Phenotype (%)” value [10] was 17%. The “Total Cell Count” value [10] was 259, the “Population Apoptotic (%)” value [11] was 65% and the “Population Healthy Nuclei (%)” value [11] was 24%. For the same compound, the “Population Hoechst High Intensity Objects (%)” value [11] was 15%, the “Population Membrane Permeable-Phenotype (%)” value [11] was 0% and the “Population Mitochondria Different-Phenotype (%)” value [11] was 83%. For the same compound, the “Population Mitotic Cells (%)” value [11] was 34%, the “Population Normal (%)” value [11] was 84% and the “Population Pyknosed Nuclei (%)” value [11] was 58%. The “Population Tubulin-Different-Phenotype (%)” value [11] was 70%, the “Total Cell Count” value [11] was 267 and the “Population Apoptotic (%)” value [12] was 29%. For the same compound, the “Population Fragmented Nuclei (%)” value [12] was 17%, the “Population Healthy Nuclei (%)” value [12] was 36% and the “Population Hoechst High Intensity Objects (%)” value [12] was 6%. For the same compound, the “Population Membrane Permeable-Phenotype (%)” value [12] was 2%, the “Population Mitochondria Different-Phenotype (%)” value [12] was 32% and the “Population Mitotic Cells (%)” value [12] was 70%. The “Population Normal (%)” value [12] was 93%, the “Population Pyknosed Nuclei (%)” value [12] was 46% and the “Population Tubulin-Different-Phenotype (%)” value [12] was 35%. The “Total Cell Count” value [12] was 210.
In the case of CN1CCN(Cc2cc(NC(=O)c3ccc4c(c3)CN(c3ccccc3)CC4)cc(C(F)(F)F)c2)CC1, the “Population Apoptotic (%)” value [1] is reported as 37% and 18%, the “Population Fragmented Nuclei (%)” value [1] is reported as 18% and 16% and the “Population Healthy Nuclei (%)” value [1] is reported as 48% and 58%. The “Population Hoechst High Intensity Objects (%)” value [1] was 35% and 18%, the “Population Membrane Permeable-Phenotype (%)” value [1] was 16% and 8% and the “Population Mitotic Cells (%)” value [1] was 62% and 81%. The “Population Normal (%)” value [1] was 64% and 81%, the “Population Pyknosed Nuclei (%)” value [1] was 32% and 24% and the “Total Cell Count” value [1] was 601 and 582. The “Population Apoptotic (%)” value [2] was 20% and 14%, the “Population Fragmented Nuclei (%)” value [2] was 4% and 5% and the “Population Healthy Nuclei (%)” value [2] was 80% and 87%. For the same compound, the “Population Mitochondria Different-Phenotype (%)” value [2] was 36% and 15%, the “Population Mitotic Cells (%)” value [2] was 79% and 85% and the “Population Normal (%)” value [2] was 89% and 97%. The “Population Pyknosed Nuclei (%)” value [2] was 15% and 6%, the “Total Cell Count” value [2] was 1350 and 1353 and the “Population Apoptotic (%)” value [5] was 45% and 17%. The “Population Fragmented Nuclei (%)” value [5] was 18% and 14%, the “Population Healthy Nuclei (%)” value [5] was 63% and 71% and the “Population Mitochondria Different-Phenotype (%)” value [5] was 35% and 12%. The “Population Mitotic Cells (%)” value [5] was 54% and 82%, the “Population Normal (%)” value [5] was 70% and 90% and the “Population Pyknosed Nuclei (%)” value [5] was 18% and 14%. The “Total Cell Count” value [5] was 559 and 631, the “Population Apoptotic (%)” value [6] was 11% and the “Population Fragmented Nuclei (%)” value [6] was 13% and 16%. For the same compound, the “Population Healthy Nuclei (%)” value [6] was 78% and 81%, the “Population Mitotic Cells (%)” value [6] was 88% and the “Population Normal (%)” value [6] was 89% and 96%. The “Total Cell Count” value [6] was 1856 and 2285.

Source: ChEMBL document CHEMBL4689842, “EUbOPEN Chemogenomics Library wave 1” (2021)
